The structures appear in SMILES notation.

This note sets out measurements from ChEMBL document CHEMBL4411287, “Discovery and optimization of a series of 3-substituted indazole derivatives as multi-target kinase inhibitors for the treatment of lung squamous cell carcinoma” (Eur J Med Chem, 2019).

Series [1] relates to KG-1. The experiment in a line: Antiproliferative activity against human KG1 cells after 72 hrs by CCK8 assay. The conditions noted are these: KG-1, 72 h. On the technique in general: Formazan colour is commonly taken as a measure of viable cells.
Series [2] addresses Fibroblast growth factor receptor 2 (Homo sapiens) (UniProt P21802). The experiment in a line: Inhibition of FGFR2 (unknown origin) at 100 nM relative to control. The procedure, abridged: (§1)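 Purified recombinant kinase domains run in ELISA on precoated poly(Glu,Tyr) 4:1 (20 µg/mL) with 10 µM ATP in 50 mM HEPES pH 7.4, 50 mM MgCl2, 0.5 mM MnCl2, 0.2 mM Na3VO4, 1 mM DTT; 1% DMSO control; 60 min at 37 °C. Phosphotyrosine read by PY99 antibody, HRP anti-mouse IgG, OPD/H2O2 at 490 nm; inhibition = [1−A490/A490control]×100%; two separate experiments.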

Series [3] concerns T1, Discoidin domain-containing receptor 2 (Homo sapiens), Q16832 [I638F].
T1 sequence (whole entry): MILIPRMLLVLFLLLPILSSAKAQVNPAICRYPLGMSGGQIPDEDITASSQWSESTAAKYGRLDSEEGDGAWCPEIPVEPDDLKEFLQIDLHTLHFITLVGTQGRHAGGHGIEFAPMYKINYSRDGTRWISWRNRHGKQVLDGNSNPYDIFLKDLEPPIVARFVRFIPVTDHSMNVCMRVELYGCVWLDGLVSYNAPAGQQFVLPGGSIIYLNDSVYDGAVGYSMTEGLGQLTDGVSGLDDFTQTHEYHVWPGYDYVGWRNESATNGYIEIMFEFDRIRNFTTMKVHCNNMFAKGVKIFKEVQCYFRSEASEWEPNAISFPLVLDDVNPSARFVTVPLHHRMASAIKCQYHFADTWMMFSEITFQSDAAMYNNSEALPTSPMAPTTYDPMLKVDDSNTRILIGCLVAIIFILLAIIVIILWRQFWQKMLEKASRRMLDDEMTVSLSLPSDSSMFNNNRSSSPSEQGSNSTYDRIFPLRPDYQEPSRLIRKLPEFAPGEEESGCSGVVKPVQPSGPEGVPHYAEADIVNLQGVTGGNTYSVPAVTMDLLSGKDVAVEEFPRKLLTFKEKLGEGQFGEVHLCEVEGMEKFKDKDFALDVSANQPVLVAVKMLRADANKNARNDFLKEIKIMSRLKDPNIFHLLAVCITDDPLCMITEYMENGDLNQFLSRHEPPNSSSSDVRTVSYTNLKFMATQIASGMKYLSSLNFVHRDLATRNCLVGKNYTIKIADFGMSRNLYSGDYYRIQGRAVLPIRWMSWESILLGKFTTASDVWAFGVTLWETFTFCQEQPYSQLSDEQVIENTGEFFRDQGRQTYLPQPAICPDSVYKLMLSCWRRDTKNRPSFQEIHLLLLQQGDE
The experiment in a line: Inhibition of DDR2 I638F mutant phosphorylation in human NCI-H2286 cells after 2 hrs by Western blot analysis. Type of series: cell-based. Summed up: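 NCI-H2286 cells exposed to compound for 2 h at 37 °C and lysed in SDS sample buffer. Lysates run on 10% SDS-PAGE and blotted to nitrocellulose. Membranes probed for phospho- and total DDR2, ERK and Akt, with GAPDH as loading control, and detected by HRP secondary antibody and enhanced chemiluminescence.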
(Immunoblotting shows a protein as a band on a membrane.)

The subject of series [4] is NCI-H1581. The experiment in a line: Antitumor activity against human NCI-H1581 cells xenografted in nude mouse assessed as tumor growth inhibition at 20 mg/kg, po qd for 7 to 10 days relative to control. Type of series: functional. The conditions noted are these: read-out: TGI. The procedure, abridged:
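Female nude mice, 4-6 weeks old. NCI-H1581 cells (5×10^6 in 200 µL) injected s.c., grown to 700-800 mm³, then 1-mm³ fragments implanted s.c. by trocar. At 100-150 mm³ animals were randomized (vehicle n=12, treated n=6) and dosed orally once daily for 7 days. Tumours measured twice weekly, volume = length×width²/2. TGI calculated from change in tumour volume versus vehicle on the final day, with Student's t-test.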
(In xenograft studies the graft and the host belong to different species.)

The target of series [5] is Focal adhesion kinase 1 (Homo sapiens) (UniProt Q05397). The series is described as follows: Inhibition of FAK (unknown origin) at 10 nM relative to control. Summed up: as §1
In series [6] the target is Fibroblast growth factor receptor 4 (Homo sapiens) (UniProt P22455). The experiment in a line: Inhibition of FGFR4 (unknown origin) at 10 nM relative to control. Summed up: as §1
Series [7] is described as follows: AUC (0 to t) in ICR(CD-1) mouse at 10 mg/kg, po administered via gavage by triple quadrupole mass spectrometric analysis. Type of series: ADME, organism-based. The conditions noted are these: in vivo. Summed up:
(§2)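 Oral gavage at 1 mg/mL in 1% Tween80/water to male ICR mice (18-22 g, n=3). Plasma sampled at 0.25, 0.5, 1, 2, 4, 8 and 24 h, protein precipitated with methanol:acetonitrile (1:1) containing internal standard, and quantified by UPLC-triple quadrupole MS. AUC and MRT were taken from per-animal time-concentration curves. Cmax is the maximum plasma level and Tmax the time to reach it.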

Series [8] relates to NCI-H716. The series is described as follows: Antiproliferative activity against FGFR2 amplified human NCI-H716 cells after 72 hrs by CCK8 assay. Type of series: functional, cell-based. The note with it: NCI-H716, 72 h. Summed up: (§3)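 Cells seeded at low density in growth medium and compounds added the next day. Incubated 72 h, then proliferation read by sulforhodamine B, MTT or CCK-8. IC50 obtained by four-parameter concentration-response curve fitting.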

The target of series [9] is Insulin-like growth factor 1 receptor (Homo sapiens) (UniProt P08069). The experiment in a line: Inhibition of IGF1R (unknown origin) at 1000 nM relative to control. Summed up: as §1
A short description of series [10]: AUC (0 to infinity) in ICR(CD-1) mouse at 10 mg/kg, po administered via gavage by triple quadrupole mass spectrometric analysis. Type of series: ADME, organism-based. Details: dose 10 mg/kg, route oral, time infinity. The note with it: in vivo. Summed up: as §2
The target of series [11] is Angiopoietin-1 receptor (Homo sapiens) (UniProt Q02763). The series is described as follows: Inhibition of Tie-2 (unknown origin) at 1000 nM relative to control. Summed up: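 ELISA with purified recombinant kinase on plates precoated with poly(Glu,Tyr) 4:1 at 20 µg/mL. ATP 10 µM in HEPES pH 7.4 buffer with MgCl2, MnCl2, Na3VO4 and DTT. Run 60 min at 37 °C. Detected with anti-phosphotyrosine PY99, HRP secondary antibody and o-phenylenediamine, read at 490 nm. Inhibition % = [1 − A490/A490 control]×100. 1% DMSO as negative control.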

Series [12] deals with Voltage-gated inwardly rectifying potassium channel KCNH2 (Homo sapiens, UniProt Q12809). The series is described as follows: Inhibition of human ERG by automated patch clamp electrophysiology assay. Summed up:
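Automated patch clamp electrophysiology on the hERG channel.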

Series [13] concerns the target Tyrosine-protein kinase receptor UFO (Homo sapiens) (UniProt P30530). The experiment in a line: Inhibition of AXL (unknown origin) at 100 nM relative to control.
Series [14] addresses Cyclin-dependent kinase 4 (Homo sapiens) (UniProt P11802). The experiment in a line: Inhibition of CDK4 (unknown origin) at 100 nM relative to control.
Series [15] deals with NCI-H2286. The series is described as follows: Antiproliferative activity against human NCI-H2286 cells harboring DDR2 mutation after 72 hrs by CCK8 assay. Type of series: functional, cell-based. The conditions noted are these: NCI-H2286, 72 h. Summed up:
as §3

Series [16] addresses Epidermal growth factor receptor (Homo sapiens) (UniProt P00533). The experiment in a line: Inhibition of EGFR (unknown origin) at 100 nM relative to control.

Chain of Fibroblast growth factor receptor 4 (Homo sapiens) (P22455 22-802 limits assumed): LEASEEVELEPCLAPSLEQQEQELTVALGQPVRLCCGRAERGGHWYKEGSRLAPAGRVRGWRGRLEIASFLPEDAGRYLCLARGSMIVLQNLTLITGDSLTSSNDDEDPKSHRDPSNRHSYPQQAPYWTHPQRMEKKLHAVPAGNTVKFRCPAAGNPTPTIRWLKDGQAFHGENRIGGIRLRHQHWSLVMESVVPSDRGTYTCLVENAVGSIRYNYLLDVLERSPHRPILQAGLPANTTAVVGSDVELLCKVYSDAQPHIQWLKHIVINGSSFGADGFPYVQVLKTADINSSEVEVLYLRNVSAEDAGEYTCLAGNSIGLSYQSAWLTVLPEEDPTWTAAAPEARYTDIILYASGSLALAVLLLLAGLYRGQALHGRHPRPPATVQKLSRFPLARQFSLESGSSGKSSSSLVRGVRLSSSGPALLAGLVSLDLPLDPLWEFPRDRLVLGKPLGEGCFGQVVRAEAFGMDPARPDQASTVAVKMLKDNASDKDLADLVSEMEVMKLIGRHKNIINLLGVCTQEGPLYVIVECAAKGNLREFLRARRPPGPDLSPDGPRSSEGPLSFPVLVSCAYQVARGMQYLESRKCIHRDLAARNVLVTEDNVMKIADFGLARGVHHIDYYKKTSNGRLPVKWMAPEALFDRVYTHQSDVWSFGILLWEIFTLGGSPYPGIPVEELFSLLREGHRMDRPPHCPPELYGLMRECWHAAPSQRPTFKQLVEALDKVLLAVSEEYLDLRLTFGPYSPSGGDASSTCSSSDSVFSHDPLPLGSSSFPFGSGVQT
Chain of Fibroblast growth factor receptor 2 (Homo sapiens) (P21802 22-821 limits assumed): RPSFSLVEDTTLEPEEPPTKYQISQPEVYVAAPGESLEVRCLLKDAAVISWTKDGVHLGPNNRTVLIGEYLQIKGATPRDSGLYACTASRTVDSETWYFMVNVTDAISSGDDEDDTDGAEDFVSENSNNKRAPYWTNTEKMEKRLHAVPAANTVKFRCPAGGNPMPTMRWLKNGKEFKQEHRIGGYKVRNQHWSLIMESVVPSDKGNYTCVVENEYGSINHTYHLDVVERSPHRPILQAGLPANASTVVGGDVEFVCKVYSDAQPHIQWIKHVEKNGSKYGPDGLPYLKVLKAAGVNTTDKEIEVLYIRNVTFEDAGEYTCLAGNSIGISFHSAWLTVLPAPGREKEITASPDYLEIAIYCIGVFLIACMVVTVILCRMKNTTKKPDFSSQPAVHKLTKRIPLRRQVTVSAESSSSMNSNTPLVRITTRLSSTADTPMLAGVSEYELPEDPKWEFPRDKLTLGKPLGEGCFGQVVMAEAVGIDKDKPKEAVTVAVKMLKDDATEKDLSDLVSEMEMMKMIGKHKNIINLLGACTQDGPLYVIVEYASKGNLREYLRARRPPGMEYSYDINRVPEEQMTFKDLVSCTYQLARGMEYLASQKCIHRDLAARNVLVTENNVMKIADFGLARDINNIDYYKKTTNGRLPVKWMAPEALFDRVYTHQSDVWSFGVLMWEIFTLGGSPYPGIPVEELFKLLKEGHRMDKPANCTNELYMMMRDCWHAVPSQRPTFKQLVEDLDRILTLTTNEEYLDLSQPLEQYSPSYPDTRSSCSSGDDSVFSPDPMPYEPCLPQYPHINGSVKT
Chain of Insulin-like growth factor 1 receptor (Homo sapiens) (P08069 31-736 limits assumed): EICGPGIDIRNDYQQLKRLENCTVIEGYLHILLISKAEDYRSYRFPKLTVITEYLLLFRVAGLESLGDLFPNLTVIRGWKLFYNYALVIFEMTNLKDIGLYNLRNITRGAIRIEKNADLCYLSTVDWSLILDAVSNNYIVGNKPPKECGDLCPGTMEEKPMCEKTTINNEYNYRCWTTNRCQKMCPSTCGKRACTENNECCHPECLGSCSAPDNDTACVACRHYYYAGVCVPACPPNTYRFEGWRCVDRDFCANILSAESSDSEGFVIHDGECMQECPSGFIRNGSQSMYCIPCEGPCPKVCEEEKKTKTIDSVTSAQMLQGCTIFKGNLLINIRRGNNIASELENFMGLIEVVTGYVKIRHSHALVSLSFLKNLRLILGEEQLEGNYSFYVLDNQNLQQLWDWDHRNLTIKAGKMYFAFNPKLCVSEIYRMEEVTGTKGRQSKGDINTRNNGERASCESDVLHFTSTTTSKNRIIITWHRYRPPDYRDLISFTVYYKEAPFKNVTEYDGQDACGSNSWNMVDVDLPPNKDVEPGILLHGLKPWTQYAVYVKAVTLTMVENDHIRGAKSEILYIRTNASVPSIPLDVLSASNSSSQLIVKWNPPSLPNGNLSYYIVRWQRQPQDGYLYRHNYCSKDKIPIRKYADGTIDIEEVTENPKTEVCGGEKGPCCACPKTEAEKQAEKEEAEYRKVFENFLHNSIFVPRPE
Chain of Insulin-like growth factor 1 receptor (Homo sapiens) (P08069 741-1367 limits assumed): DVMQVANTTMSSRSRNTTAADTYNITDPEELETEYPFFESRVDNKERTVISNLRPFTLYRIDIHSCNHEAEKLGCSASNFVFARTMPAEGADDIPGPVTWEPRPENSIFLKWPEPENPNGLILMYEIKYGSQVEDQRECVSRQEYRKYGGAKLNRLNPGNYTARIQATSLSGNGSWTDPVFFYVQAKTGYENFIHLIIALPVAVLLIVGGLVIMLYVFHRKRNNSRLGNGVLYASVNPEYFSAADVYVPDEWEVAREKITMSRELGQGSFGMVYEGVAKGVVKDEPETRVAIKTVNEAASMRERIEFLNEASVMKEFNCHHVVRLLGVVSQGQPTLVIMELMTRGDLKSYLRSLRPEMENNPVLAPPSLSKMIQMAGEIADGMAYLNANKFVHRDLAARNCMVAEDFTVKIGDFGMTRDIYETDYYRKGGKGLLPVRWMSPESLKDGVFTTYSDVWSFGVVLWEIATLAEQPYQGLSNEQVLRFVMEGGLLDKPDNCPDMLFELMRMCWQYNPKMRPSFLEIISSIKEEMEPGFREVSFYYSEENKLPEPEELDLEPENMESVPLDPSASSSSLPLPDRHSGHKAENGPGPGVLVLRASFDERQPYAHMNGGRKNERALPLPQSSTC
Chain of Cyclin-dependent kinase 4 (Homo sapiens) (P11802 whole entry): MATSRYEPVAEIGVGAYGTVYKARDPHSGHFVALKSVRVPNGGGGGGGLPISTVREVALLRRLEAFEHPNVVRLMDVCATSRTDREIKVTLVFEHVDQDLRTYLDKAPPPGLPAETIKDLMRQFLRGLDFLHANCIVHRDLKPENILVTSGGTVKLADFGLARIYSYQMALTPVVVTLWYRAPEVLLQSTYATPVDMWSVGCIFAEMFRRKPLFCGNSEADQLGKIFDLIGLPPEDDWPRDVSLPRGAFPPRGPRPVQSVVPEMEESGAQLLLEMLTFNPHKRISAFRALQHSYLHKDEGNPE
Chain of Angiopoietin-1 receptor (Homo sapiens) (Q02763 whole entry): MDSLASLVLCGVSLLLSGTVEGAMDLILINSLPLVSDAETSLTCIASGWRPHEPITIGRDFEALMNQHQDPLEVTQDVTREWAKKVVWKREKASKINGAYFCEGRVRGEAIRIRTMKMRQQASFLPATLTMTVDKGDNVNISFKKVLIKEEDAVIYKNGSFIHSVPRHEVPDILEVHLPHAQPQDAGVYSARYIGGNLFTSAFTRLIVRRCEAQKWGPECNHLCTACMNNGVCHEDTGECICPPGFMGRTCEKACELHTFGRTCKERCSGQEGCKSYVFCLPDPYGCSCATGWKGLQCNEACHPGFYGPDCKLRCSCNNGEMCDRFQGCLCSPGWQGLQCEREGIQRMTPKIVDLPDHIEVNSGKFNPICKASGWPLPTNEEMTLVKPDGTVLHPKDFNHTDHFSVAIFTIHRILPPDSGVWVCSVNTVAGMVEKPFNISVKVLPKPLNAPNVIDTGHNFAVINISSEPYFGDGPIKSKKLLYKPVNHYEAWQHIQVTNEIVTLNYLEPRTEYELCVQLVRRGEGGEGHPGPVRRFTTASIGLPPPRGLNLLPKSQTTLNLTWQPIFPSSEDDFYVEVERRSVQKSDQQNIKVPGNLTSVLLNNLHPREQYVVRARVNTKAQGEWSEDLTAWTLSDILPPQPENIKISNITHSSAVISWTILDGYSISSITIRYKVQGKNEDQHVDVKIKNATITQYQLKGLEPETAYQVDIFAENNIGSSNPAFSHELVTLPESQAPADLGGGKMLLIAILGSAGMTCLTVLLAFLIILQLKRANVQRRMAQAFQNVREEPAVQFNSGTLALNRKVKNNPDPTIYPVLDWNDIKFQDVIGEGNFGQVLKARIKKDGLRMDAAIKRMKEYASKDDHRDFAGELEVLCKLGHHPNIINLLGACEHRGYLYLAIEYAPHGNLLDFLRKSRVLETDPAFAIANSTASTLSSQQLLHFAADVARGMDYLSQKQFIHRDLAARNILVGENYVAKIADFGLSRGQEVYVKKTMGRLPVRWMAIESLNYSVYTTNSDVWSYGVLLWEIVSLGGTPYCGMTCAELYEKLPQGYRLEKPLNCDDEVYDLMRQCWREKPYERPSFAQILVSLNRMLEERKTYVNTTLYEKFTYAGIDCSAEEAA

A word on the IC50: it is the concentration at which inhibition is half-maximal. Read a low IC50 as greater potency. One may read the inhibition as the change of the read-out against control, counted positive when it falls. As usually defined, the AUC(0-t) is exposure summed from dosing to a finite time, without extrapolation to infinity. The low end stands for less exposure, the high end for more exposure. As a reminder, the AUC(0-inf) is the area under the concentration-time curve extrapolated to infinity. For `Cc1ccc(C(=O)Nc2cccc(C(F)(F)F)c2)cc1-c1ccc2c(-c3cnn(C4CC4)c3)n[nH]c2c1`, the IC50 is 108 nM in series [1], 31.8 nM in [8], > 40000 nM in series [12] and 93 nM in series [15]. For the same compound, the inhibition was 95% in series [2]; “Dose-dependent effect” in [3]; 1.1% in series [5]; 8.1% in series [6]; 5.5% in [9]; 83.6% in [11]. The figures for the inhibition in series [13], in [14] and in series [16] were 72.6%, 6.8% and 33.9%, respectively. In addition, in series [4], the inhibition in vivo at 20 mg/kg worked out at 98.1%. This compound also had an area under the curve AUC(0-t) in [7] of 7640 ng·h/mL. In addition, the AUC(0-inf) in series [10] is 7680 ng·h/mL.
